Fewer inactive variants are shown than the library holds.
B1: tRNA (parent)
chain: GUUCCGUUGGCGUAAUGGUAACGCGUCUCCCUCCUAAGGAGAAGACUGCGGGUUCGAGUCCCGUACGGAACG

Variants of: B1
Test: yeast fitness relative to wild type (ratio to wild type); higher = fitter; tRNA-Arg(CCU), competitive growth, 37 C, YPD
Outline: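 Changes in genotype frequencies gave Darwinian fitness relative to wild type. Frequencies were read by 100-nucleotide paired-end sequencing of gene amplicons before and after pooled Saccharomyces cerevisiae strains, carrying tRNA-Arg(CCU) gene variants at the native locus, were competed in YPD at 37°C for 24 hours in six replicates. A genotype was kept only with ≥ 100 starting reads, and estimates < 0.5 were set to 0.5.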
In the case of GUUCCGUUGGCGUAAUGGUCAUGCGUCUCCCUUCUAAGGAGAAGACUGCGGGUUCGAGUCCCGUACGGAACG [A20C C22U C33U], the yeast fitness is reported as 0.542. For GUUCCGUUGGCGUAAUGGUCACGAGUCUCCCUCCUAAGGAGAAGACUGCGGGUUCGAGUGCCGUACGGAACG [A20C C24A C60G], the yeast fitness was at most 0.5. With GUUCCGUUGGCGUAAUGGUCACGUGUCUCCCUCCUAAGGAGAAGACAGCGGGUUCGAGUCCCGUACCGAACG [A20C C24U U47A G67C] the yeast fitness was at most 0.5. Work on GUUCCGUUGGCGUAAUGGUCACGGGUCUGCCUCCUAAGGAGAAGACUGCGGGUUCGAGUCCCGUGCGGAACG [A20C C24G C29G A65G] yielded a yeast fitness of at most 0.5. Work on GUUCCGUUGGCGUAAUGGUCAUGCGUCUCCCUCUGAAGGAGAAGACUGCGGGUUCGAGUCCCGUACGGAACG [A20C C22U C34U U35G] yielded a yeast fitness of at most 0.5. Work on GUUCCGUUGGCGUAAUGGUCACGGGUUUCCGUCCUAAGGAGAAGACUGCGGGUUCGAGUCCCGUCCGGAACG [A20C C24G C27U C31G A65C] yielded a yeast fitness of at most 0.5. GUUCCGUUGGCGUAAUGGUCACGUGUCUCCCUCCUAAGGAGCAGACUGCGGGUUGGAGUCCCGUACGGAACG [A20C C24U A42C C55G] gave a yeast fitness of at most 0.5. With GUUCCGUUGGCGUAAUGGUCACGCGUCUCCCUCCUAGGGAGAAGACUGGGGGAUCGAGUUCCGUACGGAACG [A20C A37G C49G U53A C60U] the yeast fitness was 0.527. For GUUCCGUUGGCGUAAUGGUCACGCGUCUCCCUCCUAAGGUGAAGACUACGGGUUCGAGUCACGUACGAAACG [A20C A40U G48A C61A G68A], the yeast fitness was at most 0.5. In the case of GUUCCGUUGGCGUAAUGGUCACGCGUCUCCCUCCUAAGGAGCAGACUGCGGGUUCGACUCCCGUACGGAACG [A20C A42C G58C], the yeast fitness is reported as 0.52. GUUCCGUUGGCGUAAUGGUCACGCGUCUCCCUCCUAAGGUGAAGACUGCGGGUUCGAGUGCCGUCCGGAACG [A20C A40U C60G A65C] showed a yeast fitness of at most 0.5. Variant GUUCCGUUGGCGUAAUGGUCACGCGUCUCCCUCCUAAGGAGAAGACUGCGGGUUCGAGUCCCGUUCGGAACG [A20C A65U] has a yeast fitness of 0.722. GUUCCGUUGGCGUAAUGGUCACGCGUCUCCCUCCUAAGGAGAAGACUGCGGGUUCGAGUCCCGUGCGGAACG [A20C A65G] gave a yeast fitness of 0.936. GUUCCGUUGGCGUAAUGGUCACGCGUCUCCCUCCUAAGGAGAAGACUGCGGGUUCGAGUCCCGUACGGACCG [A20C A70C] gave a yeast fitness of 0.862. With GUUCCGUUGGCGUAAUGGUCAGGCGUCUCCCUACUAAGGAGCAGACUGCGGGUUCGAGUCUCGUACGGAACG [A20C C22G C33A A42C C61U] the yeast fitness was at most 0.5. With GUUCCGUUGGCGUAAUGGUCACGCGUCUCCCUCCUAUGGAGAAGACUGCGGGUUCGAGGCCCGUAAGGAACG [A20C A37U U59G C66A] the yeast fitness was 0.656. For GUUCCGUUGGCGUAAUGGUCACGGGUCUCCCUCCUAAGGAGAAGACUGCGGGUUCAAGUCCAGUACGGAACG [A20C C24G G56A C62A], the yeast fitness was at most 0.5. GUUCCGUUGGCGUAAUGGUCACGUGUCUCCCUCCUAAGGAGACGACUGCGGGUUCGAGUCCCGUACGGAACG [A20C C24U A43C] gave a yeast fitness of at most 0.5. In the case of GUUCCGUUGGCGUAAUGGUCACGCGUCUCCCUCCUAAGGGGUAGACUGCACGUUCGAGUCCCGUACGGACCG [A20C A40G A42U G50A G51C A70C], the yeast fitness is reported as 0.563. For GUUCCGUUGGCGUAAUGGUCACGCGUCUCCCUCCUAAGGAGAUGACUCCGGGUUCGAGUCCCGUACGGAACG [A20C A43U G48C], the yeast fitness was 0.615. GUUCCGUUGGCGUAAUGGUCACGAGUCUUCCUCCUAAGGAGAAGACUGCGGGUUCGAGUCCCCUACGGAACG [A20C C24A C29U G63C] showed a yeast fitness of at most 0.5. GUUCCGUUGGCGUAAUGGUCACGCGUCUCCCUCCUAAGGAGAAGACUGCGGGUUCGCGUCCCGUACGGAACG [A20C A57C] showed a yeast fitness of 0.601. Work on GUUCCGUUGGCGUAAUGGUCACGCGUCUCCCUCCUAAGGAGAAGACUGCGGGUUCGGGUCCCGUACGGAACG [A20C A57G] yielded a yeast fitness of 0.757. For GUUCCGUUGGCGUAAUGGUCACGCGUCUCCCUCCUAAGGAGAAGACUGCGGGUUCGUGUCCCGUACGGAACG [A20C A57U], the yeast fitness was 0.81. Variant GUUCCGUUGGCGUAAUGGUCAUGCGUCUCCCUCUGAAGGAGAAGACCGCGGGUUCGAGUCCCGUCCGGAACG [A20C C22U C34U U35G U47C A65C] has a yeast fitness of at most 0.5. For GUUCCGUUGGCGUAAUGGUCACGCGUCUCCCUCCUAAGGAGACGACUGCGGGUUCGCGUCCCGUACGGAACG [A20C A43C A57C], the yeast fitness was at most 0.5. GUUCCGUUGGCGUAAUGGUCAGGCGUCUCCCUCGUAAGGAGAAAACUGCGGGUUCGAGUCCCGUUCGGAACG [A20C C22G C34G G44A A65U] showed a yeast fitness of 0.569. GUUCCGUUGGCGUAAUGGUCACGUGUCUCCCUCCUAAGGGGUAGACUGCACGUUCGAGUCCCGUACGGACCG [A20C C24U A40G A42U G50A G51C A70C] gave a yeast fitness of at most 0.5. For GUUCCGUUGGCGUAAUGGUCACGCGUCUCCCUCCUAAGGUGAAGACUGCGGGUUCGAGUCACGUACGAAACG [A20C A40U C61A G68A], the yeast fitness was 0.574. With GUUCCGUUGGCGUAAUGGUCACGUGUCUCCCUCCUAAGGAGAAGACUGCGGGUUUGAGUCCCGUACGGAACG [A20C C24U C55U] the yeast fitness was at most 0.5. In the case of GUUCCGUUGGCGUAAUGGUCACGUGUCUCCCUCCUAAGGAGAAGACUGCGGGUUGGAGUCCCGUACGGAACG [A20C C24U C55G], the yeast fitness is reported as 0.643. With GUUCCGUUGGCGUAAUGGUCACGCGUCUCCCUCCUAAGGUGAUGACUGCGGGUUCGAGUCCCGUACGGAUCG [A20C A40U A43U A70U] the yeast fitness was at most 0.5. With GUUCCGUUGGCGUAAUGGUCACGUGUCUCCCUCGUAAGGAGAAGACUGCGGGUUCGAGUCCCGUACGGAACG [A20C C24U C34G] the yeast fitness was 0.506. GUUCCGUUGGCGUAAUGGUCACGGGUCUCCCUCCUAAGGAGAAGACUGCGGGUUCGAGUCCCGUACGGUACG [A20C C24G A69U] showed a yeast fitness of at most 0.5. For GUUCCGUUGGCGUAAUGGUCACGUGUCUCCCUCCUAAGGAGUAGACUGCGGGUUCGAGCCCUGUACGGAACG [A20C C24U A42U U59C C62U], the yeast fitness was at most 0.5. Work on GUUCCGUUGGCGUAAUGGUCACGCGUCUCCCUCCUAAGGAGCAGACUGCGGGUUCGAGUCCCGUACGGAACG [A20C A42C] yielded a yeast fitness of 0.603. Work on GUUCCGUUGGCGUAAUGGUCAUGCGUCUCCCUCCUAAGGAGAAGACUGCGGGUUCGAGUCCCGUACGGAACG [A20C C22U] yielded a yeast fitness of 0.729.

From the RNAGym collection of RNA variant scans (doi:10.1126/science.aae0568)
